Source: ChEMBL document CHEMBL3352173, “Optimization of pyrrolamide topoisomerase II inhibitors toward identification of an antibacterial clinical candidate (AZD5099)” (J Med Chem, 2014)
pIC50: −log10 of the molar value. Converted amounts (≈) assume the structure as drawn.

Legend:
Haemophilus influenzae = experiment: Antimicrobial activity against Haemophilus influenzae by broth microdilution/CLSI method; type: functional; details: Haemophilus influenzae; read-out: MIC
DNA gyrase subunit B = DNA gyrase subunit B (Staphylococcus aureus, UniProt P0A0K8); experiment: Inhibition of ATPase activity of Staphylococcus aureus GyrB
Procedure, shortened: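 IC50 was determined against S. aureus GyrB in the routine screening assay. The enzyme concentration limits resolution below 10 nM.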

Streptococcus pneumoniae = experiment: Antibacterial activity against Streptococcus pneumoniae by broth microdilution/CLSI method; type: functional; details: Streptococcus pneumoniae; read-out: MIC
Streptococcus pyogenes = experiment: Antimicrobial activity against Streptococcus pyogenes by broth microdilution/CLSI method; type: functional
Staphylococcus aureus [1] = experiment: Antimicrobial activity against methicillin-sensitive Staphylococcus aureus by broth microdilution/CLSI method; type: functional; details: Staphylococcus aureus; read-out: MIC
Moraxella catarrhalis = experiment: Antimicrobial activity against Moraxella catarrhalis by broth microdilution/CLSI method; type: functional; details: Moraxella catarrhalis; read-out: MIC
Escherichia coli [2] = experiment: Antimicrobial activity against wild-type Escherichia coli Eco523 by broth microdilution/CLSI method; type: functional; details: Escherichia coli, Eco523; read-out: MIC
[3] = Percentage unbound in human plasma; type: ADME, cell-free
[4] = Ratio of MIC for methicillin, quinolone-resistant Staphylococcus aureus to fraction unbound in human plasma; type: ADME
[5] = Clearance in rat at 10 mg/kg, iv; type: ADME, organism-based; parameters: dose 10 mg/kg, route intravenous; details: in vivo
Staphylococcus aureus [6] = experiment: Antimicrobial activity against methicillin, quinolone-resistant Staphylococcus aureus by broth microdilution/CLSI method; type: functional; details: Staphylococcus aureus; read-out: MIC
Escherichia coli [7] = experiment: Antimicrobial activity against Escherichia coli tolC- by broth microdilution/CLSI method; type: functional; details: Escherichia coli; read-out: MIC
[8] = Octanol-phosphate buffer distribution coefficient, log D of the compound at pH 7.4 by shake flask method; type: physicochemical
[9] = Solubility of the compound; type: physicochemical

DNA gyrase subunit B, sequence (P0A0K8 whole entry): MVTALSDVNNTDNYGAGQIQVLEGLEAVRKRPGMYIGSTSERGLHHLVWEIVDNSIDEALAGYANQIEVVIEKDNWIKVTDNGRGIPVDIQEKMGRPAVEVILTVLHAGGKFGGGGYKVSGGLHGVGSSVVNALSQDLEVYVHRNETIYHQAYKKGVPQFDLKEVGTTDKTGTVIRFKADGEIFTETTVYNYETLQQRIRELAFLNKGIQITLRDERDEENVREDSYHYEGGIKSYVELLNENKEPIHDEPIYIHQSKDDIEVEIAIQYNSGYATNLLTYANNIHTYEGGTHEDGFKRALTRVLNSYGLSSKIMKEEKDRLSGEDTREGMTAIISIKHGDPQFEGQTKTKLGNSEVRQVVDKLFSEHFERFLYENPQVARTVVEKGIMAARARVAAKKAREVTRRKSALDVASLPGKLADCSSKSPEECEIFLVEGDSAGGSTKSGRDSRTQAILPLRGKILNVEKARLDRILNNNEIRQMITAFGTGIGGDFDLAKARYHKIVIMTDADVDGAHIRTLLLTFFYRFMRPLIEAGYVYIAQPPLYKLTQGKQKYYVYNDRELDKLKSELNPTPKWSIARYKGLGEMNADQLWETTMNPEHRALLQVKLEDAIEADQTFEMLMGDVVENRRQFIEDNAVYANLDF

SMILES | MIC (Haemophilus influenzae) [µg/mL] | pIC50 (DNA gyrase subunit B) | MIC (Streptococcus pneumoniae) [µg/mL] | MIC (Streptococcus pyogenes) [µg/mL] | MIC (Staphylococcus aureus [1]) [µg/mL] | MIC (Moraxella catarrhalis) [µg/mL] | MIC (Escherichia coli [2]) [µg/mL] | fraction unbound [3] | Ratio [4] | clearance [5] [mL/min/kg] | MIC (Staphylococcus aureus [6]) [µg/mL] | MIC (Escherichia coli [7]) [µg/mL] | logD [8] | solubility [9] [µM]
COc1ccnc(-c2nc(N3CC[C@@H](NC(=O)c4[nH]c(C)c(Cl)c4Cl)[C@@H](OC)C3)sc2C(=O)O)n1 | 0.25 (≈ 0.462 µM) | > 8.00 | < 0.06 | < 0.06 | < 0.06 | < 0.06 | 16 (≈ 29.6 µM) | 0.036 | 1.75 | 6.3 | – | – | – | –
CO[C@H]1CN(c2nc(C(=O)NN3CCOCC3)c(C(=O)O)s2)CC[C@H]1NC(=O)c1[nH]c(C)c(Cl)c1Cl | 1.4 (≈ 2.49 µM) | > 8.00 | 0.25 (≈ 0.445 µM) | 0.25 (≈ 0.445 µM) | 2 (≈ 3.56 µM) | 0.35 (≈ 0.623 µM) | > 64 | 0.071 | 56 | – | 4 (≈ 7.12 µM) | 1 (≈ 1.78 µM) | -0.15 | > 1000
CO[C@H]1CN(c2nc(C(=O)O)c(C)s2)CC[C@H]1NC(=O)c1[nH]c(C)c(Cl)c1Cl | 0.25 (≈ 0.559 µM) | > 8.00 | 0.031 (≈ 0.0693 µM) | 0.063 (≈ 0.141 µM) | 0.13 (≈ 0.291 µM) | 0.063 (≈ 0.141 µM) | > 8 | 0.007 | 19 | – | 0.13 (≈ 0.291 µM) | 0.25 (≈ 0.559 µM) | 1.2 | > 1000
CO[C@H]1CN(c2nc(-c3cncnc3)c(C(=O)O)s2)CC[C@H]1NC(=O)c1[nH]c(C)c(Cl)c1Cl | 1.6 (≈ 3.13 µM) | > 8.00 | < 0.1 | 0.4 (≈ 0.782 µM) | 3.2 (≈ 6.26 µM) | 0.4 (≈ 0.782 µM) | > 100 | 0.011 | 290 | – | 3.2 (≈ 6.26 µM) | 0.8 (≈ 1.56 µM) | 0.35 | 260 (≈ 133 µg/mL)
CO[C@H]1CN(c2nc(C(=O)NCCN3CCOCC3)c(C(=O)O)s2)CC[C@H]1NC(=O)c1[nH]c(C)c(Cl)c1Cl | 0.25 (≈ 0.424 µM) | > 8.00 | 0.031 (≈ 0.0526 µM) | 0.031 (≈ 0.0526 µM) | 0.25 (≈ 0.424 µM) | 0.031 (≈ 0.0526 µM) | > 8 | 0.054 | 9.2 | – | 0.5 (≈ 0.848 µM) | 0.25 (≈ 0.424 µM) | 1 | > 1000
CO[C@H]1CN(c2nc(C(=O)NCCN3CCCC3=O)c(C(=O)O)s2)CC[C@H]1NC(=O)c1[nH]c(C)c(Cl)c1Cl | 0.5 (≈ 0.851 µM) | > 8.00 | < 0.06 | < 0.06 | 0.35 (≈ 0.596 µM) | < 0.063 | 64 (≈ 109 µM) | 0.076 | 18 | – | 1.4 (≈ 2.38 µM) | 0.71 (≈ 1.21 µM) | – | 870 (≈ 511 µg/mL)
CO[C@H]1CN(c2nc(C(F)F)c(C(=O)O)s2)CC[C@H]1NC(=O)c1[nH]c(C)c(Cl)c1Cl | 1 (≈ 2.07 µM) | > 8.00 | 0.063 (≈ 0.13 µM) | 0.13 (≈ 0.269 µM) | 2 (≈ 4.14 µM) | 0.063 (≈ 0.13 µM) | > 8 | – | – | 70 | 2 (≈ 4.14 µM) | 0.5 (≈ 1.03 µM) | 0.52 | 690 (≈ 333 µg/mL)
CO[C@H]1CN(c2nc(-c3cn(C)cn3)c(C(=O)O)s2)CC[C@H]1NC(=O)c1[nH]c(C)c(Cl)c1Cl | 2 (≈ 3.9 µM) | > 8.00 | < 0.06 | < 0.06 | 0.13 (≈ 0.253 µM) | < 0.06 | 16 (≈ 31.2 µM) | 0.019 | 6.8 | – | 0.13 (≈ 0.253 µM) | < 0.06 | 2.5 | 3 (≈ 1.54 µg/mL)
CO[C@H]1CN(c2nc(C(N)=O)c(C(=O)O)s2)CC[C@H]1NC(=O)c1[nH]c(C)c(Cl)c1Cl | 0.16 (≈ 0.336 µM) | > 8.00 | 0.039 (≈ 0.0819 µM) | 0.039 (≈ 0.0819 µM) | 0.5 (≈ 1.05 µM) | 0.02 (≈ 0.042 µM) | > 8 | 0.043 | 12 | – | 0.5 (≈ 1.05 µM) | 0.32 (≈ 0.672 µM) | 0.85 | 280 (≈ 133 µg/mL)
CO[C@H]1CN(c2nc(-c3ncc[nH]3)c(C(=O)O)s2)CC[C@H]1NC(=O)c1[nH]c(C)c(Cl)c1Cl | 1 (≈ 2 µM) | > 8.00 | < 0.06 | 0.08 (≈ 0.16 µM) | 0.63 (≈ 1.26 µM) | < 0.06 | > 64 | < 0.01 | 100 | – | 1 (≈ 2 µM) | < 0.06 | > 2.5 | < 1
CO[C@H]1CN(c2nc(-c3cncc(NCCN4CCN(C)CC4)n3)c(C(=O)O)s2)CC[C@H]1NC(=O)c1[nH]c(C)c(Cl)c1Cl | 1 (≈ 1.53 µM) | 8.92 | 0.011 (≈ 0.0169 µM) | 0.031 (≈ 0.0475 µM) | 0.25 (≈ 0.383 µM) | – | 46 (≈ 70.5 µM) | 0.027 | 21 | – | 0.58 (≈ 0.889 µM) | 0.51 (≈ 0.781 µM) | 2 | 36 (≈ 23.5 µg/mL)
CO[C@H]1CN(c2nc(C(=O)NC[C@H](C)OC)c(C(=O)O)s2)CC[C@H]1NC(=O)c1[nH]c(C)c(Cl)c1Cl | 0.13 (≈ 0.237 µM) | > 8.00 | 0.016 (≈ 0.0292 µM) | < 0.008 | 0.031 (≈ 0.0565 µM) | < 0.008 | > 8 | 0.027 | 1.1 | 13 | 0.031 (≈ 0.0565 µM) | 0.5 (≈ 0.912 µM) | – | –
